MPTP block: mitochondrial permeability transition pore inhibitors, primary screen, biochemical, isolated mouse mitochondria, absorbance; 360,000 tested, 1.4% active; Ca2+ swelling absorbance, 30 min; AID 602449, 2012; inhibition, % at 10 µM;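 active = inhibition of 50% or more, scaled per plate between neutral and stimulator controls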
UPR XBP1 act: activators of adaptive XBP1 UPR arm, primary screen, cell-based, CHO-XBP1 luciferase reporter, luminescence, uHTS | activation, % at 20 µM | AID 463104, 2010 | IRE1-XBP1 UPR activation; percent of tunicamycin response, DMSO as zero | 330,000 tested, 0.33% active;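 active = versus positive control, 20 µM dose yields 30% or more activation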
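Signal: luciferase luminescence; Assay system: CHO-XBP1 luciferase reporter cells; Amount: one thousand reporter cells per well; Dosing: 20 µM single concentration, DMSO 1%; Benchmarks: high control tunicamycin 10 µg/mL final, low control DMSO vehicle only; Schedule: 6 h compound exposure at 37 °C, 5% CO2; Evaluation: percent activation relative to tunicamycin reference.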
GRIN3A LBD mod: binders of NR3A ligand-binding domain, primary screen, biophysical, differential scanning fluorimetry, uHTS. NR3A LBD differential scanning fluorimetry, Tm shift; 0% = protein alone, 100% = glycine-bound protein. Tm shift relative to glycine control, % at 25 µM. 340,000 tested, 2.5% active;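 active = melting temperature shift of at least 10% of the positive control shift, at one fixed dose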
aDG glyco up: activators of alpha-DG glycosylation, primary screen, uHTS, Pro5-aDG cells, AlphaScreen; alpha-DG glycosylation AlphaScreen (IIH6); 0% Pro5, 100% B10-LARGE cell signal; 360,000 tested, 0.22% active; activation, % at 10 µM;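 active = activation of at least 8% versus controls, or a plate z-score of at least 8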;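 also: Pro5 are CHO cells carrying HIG-tagged alpha-DG that lacks glycosylation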
UPR CHOP act: activators of apoptotic CHOP UPR arm, primary screen, cell-based, CHO-CHOP luciferase reporter, luminescence, uHTS; UPR activation; percent of tunicamycin response over DMSO baseline; activation, % at 10 µM; 330,000 tested, 0.34% active;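 active = at 10 µM dose, activation of 40% or more, normalized to positive control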
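Dosing – one dose, 10 µM in 0.5% DMSO · System – CHO-CHOP cells, stable luciferase reporter of PERK-eIF2a-CHOP signalling · Input – 500 cells/well · Control set – tunicamycin 10 µg/mL final as positive, DMSO-only wells as negative · Timing – 6 h compound treatment, 37 °C · Measure – % activation vs tunicamycin · Technique – luminescence read with Steady-Glo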
CHOP inhibitor: inhibitors of CHOP promoter induction, primary screen, cell-based, unfolded protein response, luciferase reporter | 220,000 tested, 3.8% active | inhibition, % at 10 µM | AID 2732, 2010 | CHO-K1 CHOP-promoter luciferase, tunicamycin-induced, 15-18 h;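 active = compounds that reduced the stress-induced luciferase reporter signal by more than about 70% of percent inhibition, limit read from the data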
Hits are given with their value; – = inactive; · = not tested or not shown. Rows were chosen to be rich in hits. Some 5.6% of all compounds tested hit in one or more screens of this group.

SMILES	MPTP block	UPR XBP1 act	GRIN3A LBD mod	aDG glyco up	UPR CHOP act	CHOP inhibitor
COc1ccc(Cl)cc1NC(=O)CN1CCC(n2nnc3cc(C)ccc32)CC1	–	–	–	–	–	73
CN(C)S(=O)(=O)c1ccc(S(=O)(=O)N2CCCC(C(=O)NC3CCCC3)C2)cc1 (stereo not given)	–	–	–	–	–	·
CC1(C)C(=O)OC(c2ccccc2)C(C)(C)C1=O (stereo not given)	–	–	–	–	–	–
O=C(Nc1ccc(S(=O)(=O)N2CCOCC2)cc1)c1ccc(Cl)cc1	–	–	22	–	–	–
COc1ccc(NC(=O)C#Cc2ccccc2)cc1	–	–	10.1	–	–	·
O=S1(=O)N[C@@H](Cc2ccccc2)COc2cc(N3CC[C@H](O)C3)ccc21	–	·	·	–	·	·
CN1C(=O)C2(OCC(COc3ccc(Cl)cc3)O2)c2ccccc21 (stereo not given)	–	–	·	–	–	81
COc1ccc(-c2cc(=O)oc3c(O)c(O)ccc23)cc1	–	–	29	–	–	·
Cc1ccccc1Oc1cc(NC(=O)CCCn2nc(C)c([N+](=O)[O-])c2C)cc([N+](=O)[O-])c1	–	–	–	–	–	91.3
CCn1nc(C)c(CN2CCC(n3nccc3NC(=O)Cc3ccccc3)CC2)c1C	–	–	14	–	–	·
CC(C)c1cc(C(N)=O)c(NC(=O)c2cccc(COc3ccc(Cl)cc3)c2)s1	–	–	16.0	–	–	–
CCc1nnc(NS(=O)(=O)c2ccc(NC(=S)NC(=O)/C=C/c3ccccc3)cc2)s1	–	–	–	–	–	–
COc1ccc(CN2C[C@]3(CO)O[C@@H](CO)C[C@@H]3S2(=O)=O)cc1	–	–	–	–	–	·
O=c1ccc(-c2ccc(S(=O)(=O)N3CCN(c4ccccc4)CC3)o2)n[nH]1	–	–	–	–	–	·
Cc1ccc(NC(=O)c2nc[nH]c2C(=O)NCCCCNC(=O)c2[nH]cnc2C(=O)Nc2ccc(C)cc2)cc1	–	–	13.4	–	–	·
CC(C)(C)c1nc(Sc2ccc([N+](=O)[O-])cn2)n[nH]1	–	–	–	–	–	–
CC/C(=N/OC(=O)c1cccc(C)c1)C(=O)c1cccs1	–	–	–	–	–	75
FC(F)(F)c1nc(-c2ccncc2)ncc1-c1nnnn1-c1ccccc1	–	–	–	–	–	–
CN(Cc1ccc(OC(F)F)cc1)C(=O)/C=C/c1ccc(S(=O)(=O)N2CCOCC2)cc1	–	–	–	–	–	·
COc1cc(OC)cc(C(=O)N[C@H](C(=O)OCC(N)=O)C(C)C)c1	–	–	11	–	–	–
Cc1cc(NC(=O)c2ccc(NC(=O)c3cccs3)cc2)no1	–	–	14	–	–	–
C[C@@H](CSc1ccc(Br)cc1)CN1CC[C@H](C(C)(C)C)CCC1=O	–	–	10	–	–	·
CCC(C)N(C(=O)c1csnn1)C(C(=O)NC1CCCC1)c1c(F)cccc1Cl (stereo not given)	–	–	–	–	–	·
CCc1ccc(Nc2ncc3c(n2)CC(C)CC3=O)cc1 (stereo not given)	–	–	–	–	–	73
CCN(CC)S(=O)(=O)c1cccc(-c2n[nH]c(=S)n2/N=C/c2ccc(Br)cc2)c1	–	–	22.2	–	–	89.8
SMILES	MPTP block	UPR XBP1 act	GRIN3A LBD mod	aDG glyco up	UPR CHOP act	CHOP inhibitor
Cc1ccc(C)c(Nc2nc(-c3cccnc3)cs2)c1	–	–	20	–	–	·
CC(C)c1c(C(=O)N/N=C/c2cccs2)nnn1-c1nonc1N	–	–	–	–	–	·
COc1ccc(OCCCC(=O)Nc2ccc(N3CCOCC3)cc2)cc1	–	–	28	–	–	–
O=C(COC(=O)c1ccccc1NCCO)Nc1cc(C(F)(F)F)ccc1N1CCOCC1	–	–	–	–	–	·
CCOC(=O)/C(=N/Nc1ccccc1)Sc1nnnn1-c1ccc(C)cc1	–	–	–	–	–	–
CC1=CN(S(=O)(=O)c2ccc(C)cc2)C[C@@H]2c3ccccc3N(S(=O)(=O)c3ccc(C)cc3)[C@H]12	–	–	17	–	–	·
CC(OC(=O)C1CCCCC1)C(=O)Nc1cccc([N+](=O)[O-])c1 (stereo not given)	–	–	–	–	–	·
CC(=O)c1cc(C#N)c(SCc2ccccc2)nc1C	–	–	15.2	–	–	–
CN(C)c1cccc(NC(=O)c2cccc3c(-c4ccc(F)c(F)c4)coc23)c1	–	·	·	–	·	·
Oc1cccc(/C=N/N(Cc2ccccc2)c2ccccc2)c1	–	–	16	–	–	–
CCCc1nc2sc3c(c2c(=O)n1NC(=O)c1ccco1)CC(C)(C)OC3	–	–	–	–	–	–
COc1cc(SC)ccc1C(=O)NCCOc1c(C)cc(C)cc1C	–	–	–	–	–	91
CCN(CC)CCCNC1=C(Cl)C(=O)c2ccccc2C1=O	–	–	–	9.2	–	–
Cc1ccc(N(CCC#N)C(=O)COC(=O)C2=COCCO2)cc1	–	–	–	–	–	·
O=C(NCC1CCCO1)c1cc([N+](=O)[O-])ccc1N1CCC(Cc2ccccc2)CC1 (stereo not given)	–	–	–	–	–	·
Cc1ccc2nc3cc([N+](=O)[O-])cc([N+](=O)[O-])c3cc2c1	–	·	–	–	·	95
CC(C)N(C)c1ncnc2c1ncn2[C@H]1CN(CCc2ccccc2)C[C@@H](CO)O1	–	·	·	–	·	·
CCN(CC)CCCN=Cc1c(O)n(-c2c(C)cccc2C)c(=O)c2ccccc12	–	–	–	–	–	–
Cc1cn(S(=O)(=O)c2cc(Br)ccc2Br)cn1	–	–	10	–	–	–
C(=N\N(Cc1ccccc1)c1ccccc1)/c1cccnc1	–	–	–	–	–	–
C=CCc1ccccc1OCC(O)CN1CCN(c2ccccc2OC)CC1 (stereo not given)	–	–	–	–	–	–
O=[N+]([O-])c1ccc(/C=N/NS(=O)(=O)c2ccc(Cl)cc2)o1	–	·	–	–	·	–
CCCSc1nc2c(c(=O)[nH]c(=O)n2C)n1Cc1ccc(C)cc1	–	–	–	–	–	81
CCCn1c(SCC(=O)NC2CCCC2)nc2c1c(=O)n(C)c(=O)n2C	–	–	–	–	–	·
CC1CC(C)CN(S(=O)(=O)CCNC(=O)c2ccc3c(c2)OCO3)C1 (stereo not given)	–	–	–	–	–	·
O=C(Cn1nnc(-c2ccncc2)n1)N1CCc2ccccc21	–	–	–	–	–	–

Screening results deposited in PubChem BioAssay by several laboratories.
